Bioassay records from PubChem.
CHT inh – human CHT choline transport inhibition. 0.86% of 310,000 active. CHT-expressing cells, membrane potential dye, choline response; active compounds read low. AID 488975. B-score at 10 µM;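 active means B-score over 3 SD under the library average, and starting fluorescence ratio not unusually high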;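 further: choline stimulus applied at its EC90 after an EC20 pre-addition; B-score computed on integrated fluorescence ratio after choline addition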
Target sequence (Q9GZV3 whole entry, looked up): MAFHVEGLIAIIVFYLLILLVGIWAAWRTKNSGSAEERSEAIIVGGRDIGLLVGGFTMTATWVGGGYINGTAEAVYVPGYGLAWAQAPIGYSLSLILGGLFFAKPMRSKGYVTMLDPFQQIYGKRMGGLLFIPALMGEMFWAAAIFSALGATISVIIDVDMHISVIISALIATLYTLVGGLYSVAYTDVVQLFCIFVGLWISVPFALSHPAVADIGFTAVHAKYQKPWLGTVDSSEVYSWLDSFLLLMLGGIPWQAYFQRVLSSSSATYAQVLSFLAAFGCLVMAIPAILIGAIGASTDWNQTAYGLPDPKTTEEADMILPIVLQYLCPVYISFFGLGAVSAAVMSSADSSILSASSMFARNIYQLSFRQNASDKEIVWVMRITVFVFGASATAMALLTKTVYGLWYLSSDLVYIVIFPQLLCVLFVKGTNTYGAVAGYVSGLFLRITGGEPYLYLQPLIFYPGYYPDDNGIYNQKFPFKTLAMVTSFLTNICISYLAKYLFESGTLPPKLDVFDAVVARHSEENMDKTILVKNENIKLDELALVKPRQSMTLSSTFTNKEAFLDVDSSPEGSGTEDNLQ
Lipid droplet – modulators of hepatic lipid droplet formation; inhibition, % at 6.5 µM; 0.4% of 240,000 active; AML12 mouse hepatocytes, oleate lipid droplets, BODIPY imaging;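 active means lipid droplet intensity inhibited by at least 50%, with more than 500 cells counted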
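Assay system: AML12 mouse liver cells | Compound dosing: One dose, 6.5 µM compound | Read-out basis: Droplet intensity reduction, % inhibition | Measured by: Fluorescence imaging, 20x objective, two fields per well | Schedule: Overnight treatment with compound plus oleate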
HSF1 inh – HSF1 inhibition | AID 2098 | 0.77% of 300,000 active | activity change, negative = inhibition, % at 7.5 µM (by protocol) | NIH3T3-HGL HSE-luciferase, MG132-induced, luminescence 8 h; active compounds read low;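 active means more than half of replicate wells show activity change below -50%, luminescence cut by over half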;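 further: luciferase reports HSF-1 transcriptional activity via heat shock element; 0% = median of DMSO wells and -100% = zero luminescence signal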
HSF-1 act – increases HSF-1 driven luciferase reporter signal; NIH3T3-HGL HSF-1 luciferase reporter, MG132, 8 h; 100% = twice DMSO control signal; activation, % at 9 µM; 1.7% of 300,000 active; AID 504408;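 active means mean replicate activation of at least 50% with a set share of replicates each reaching 50%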;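 further: 0% = median of the neutral control wells and 100% = twice that signal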
PHOSPHO1 block – blocks human PHOSPHO1 phosphatase activity. Q8TCT1. recombinant PHOSPHO1, absorbance phosphatase assay. inhibition, % at 13.3 µM. 1.1% of 290,000 active. AID 1565; in the data active means inhibition above about 60%
CHT allo act – allosteric activators of human choline transporter CHT; Q9GZV3; CHT-expressing cells, membrane potential dye, choline EC20; active compounds read high; LV-AA mutant CHT in HEK293 cells; B-score at 10 µM; 0.49% of 310,000 active;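 active means initial fluorescence not abnormally high and integrated response B-score, plate-corrected, over 3 SD above library mean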
CHT block conf – confirmation of human choline transporter CHT inhibitors; shares compounds with CHT inh; CHT-expressing cells, choline membrane potential dye; LV-to-AA substituted CHT, HEK293 cells; CHT activity remaining % of control (active compounds read low), % at 10 µM; 70% of 2,400 active; AID 493221;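 active means choline transporter activity left, mean of duplicates at 10 µM, below buffer-only control mean minus 3 SD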;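 further: depolarization triggered by choline at its EC90 following an EC20 pre-addition; 0% = hemicholinium-3 full block and 100% = buffer-only control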
HEK293 CHT ctr – CHT inhibitor counter-screen hit in parental HEK293 cells; shares compounds with CHT inh; membrane potential dye, choline response; active = decrease or increase beyond buffer ±3SD; membrane potential ratio readout (active if shifted either direction beyond buffer ±3SD; no single direction) at 10 µM; 4% of 2,400 active;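 further: parental cells lack the transporter so any hit is non-specific; ratio is peak minus trough fluorescence over baseline after EC90 choline challenge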
Numbers without * were called inactive; i = inactive; / = no result given. The list is not random: actives were taken first. Their share in the collection is about 4.9%.

SMILES | CHT inh | Lipid droplet | HSF1 inh | HSF-1 act | PHOSPHO1 block | CHT allo act | CHT block conf | HEK293 CHT ctr
CC1CCCN(CCCNC(=O)c2ccc3c(c2)N(Cc2ccccc2F)C(=O)c2ccccc2S3(=O)=O)C1 (configuration not stated) | -7.1* | -14 | -1 | 25 | 1 | i | 35%* | i
N#Cc1c(/N=C/c2ccco2)sc2c1CCC2 | i | 2 | -6 | -10 | -18 | i | / | /
CC(C)c1ccc(-c2nc3ccccc3s2)cc1 | -8.4* | -6 | -91* | -92 | 20 | i | i | i
Cc1c(NC(=O)/C=C/c2cn(-c3ccccc3)nc2-c2ccccc2)c(=O)n(-c2ccccc2)n1C | -5.7* | / | 0 | 5 | 12 | i | 65%* | i
N#Cc1ccccc1COC(=O)c1cccnc1N | -5.7* | 5 | -2 | 18 | 32 | i | 65%* | i
COc1ccc(C(=O)N/C(=C\c2cn(C)c3ccccc23)C(=O)N2CCOCC2)cc1OC | i | -2 | -7 | -10 | 24 | i | / | /
O=C(N/N=C/c1cn[nH]c1-c1ccc(Cl)cc1)c1ccc([N+](=O)[O-])cc1 | -5.1* | -12 | 6 | 26 | 19 | i | 60%* | i
CCCOP(=O)(c1ccc(N(C)C)cc1)C(O)c1ccc(Br)cc1 (configuration not stated) | -5.8* | -26 | 12 | 8 | / | i | 68%* | i
CC(C)(C)NC(=O)CSc1nnc(C2CC2)n1Cc1ccccc1 | i | / | 2 | 1 | 3 | i | / | /
Cc1cccc(C(=O)NC(=S)NNC(=O)Cc2ccccc2)c1 | -6.7* | -4 | 5 | 10 | 38 | i | 52%* | i
Cc1cc(/C=N/NC(=O)c2ccncc2)c(C)n1-c1ccccc1 | -6.8* | -19 | 0 | 7 | -2 | i | 30%* | i
CCC1CCCCN1CCCNC(=O)c1ccc2c(c1)c(C)c(C)n2C (configuration not stated) | -5.7* | 0 | 4 | -12 | 22 | i | 35%* | i
CCCCN1C(=O)C(NC(=O)c2cccnc2)(C(F)(F)F)C2=C1CC(C)(C)CC2=O (configuration not stated) | i | / | -1 | 4 | 46 | i | / | /
COc1cc(C2Nc3ccc4ncccc4c3C3=C2C(=O)CCC3)ccc1O (configuration not stated) | -6.2* | / | 15 | 21 | 18 | i | i | i
COc1cc(NC(=O)c2ccco2)ccc1NC(=O)c1ccccc1Cl | i | 5 | 4 | 0 | 12 | i | / | /
COC(CC(=O)NNC(=S)Nc1ccccc1)OC | i | -4 | -4 | 5 | -4 | i | / | /
CC(/C=C1\SC(=S)N(NS(=O)(=O)c2ccccc2)C1=O)=C\c1ccccc1 | -5.8* | 11 | 0 | -15 | 24 | i | 55%* | i
Cc1ccc(CSc2nc3nc(C)cc(C)n3n2)cc1 | i | -5 | 17 | 10 | 14 | i | / | /
Cc1ccc(C)[n+](CC(=O)c2ccc(-c3ccccc3)cc2)c1 | -4.9* | -38 | 8 | -3 | 32 | i | 25%* | i
O=C(CSc1ccccc1)N1CCN(S(=O)(=O)c2ccccc2F)CC1 | i | -14 | 4 | 33 | 47 | i | / | /
CCN1C(=O)c2ccccc2S(=O)(=O)c2ccc(C(=O)NCCCN(CC(C)C)CC(C)C)cc21 | i | -1 | 5 | 30 | 15 | i | / | /
COc1ccc(C(=S)N2CCOCC2)cc1OC(=O)c1ccc([N+](=O)[O-])cc1[N+](=O)[O-] | i | 2 | 17 | 23 | 5 | i | / | /
